Values belong to the molecule of their own block, whether it stands above or below them. Active and inactive are the calls of the source. The calls are words filed in the database; no cut-off is given here.
Legend:
Mus musculus [1] = assay: Toxicity in NCI-H1975 xenografted BALB/c mouse assessed as induction of weakness at 4 mg/kg po, qd for 21 days; format: organism-based; conditions: in vivo, 504 h
Outline: (§1)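 Athymic mice bearing subcutaneous right-flank xenografts (2 × 10⁶ cells, dosed at 100–300 mm³; n = 6 per group; vehicle controls). Health was observed daily and body weight measured on indicated days. Body weight change (%) = (Wt/W0 − 1) × 100 against predosing weight, given as group mean ± SEM.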

Mus musculus [2] = assay: Toxicity in NCI-H1975 xenografted BALB/c mouse assessed as body weight loss at 4 mg/kg po, qd for 21 days; format: organism-based; conditions: in vivo, 504 h; outline: as §1
Mus musculus [3] = assay: Toxicity in NCI-H1975 xenografted BALB/c mouse assessed as induction of eye disease at 4 mg/kg po, qd for 21 days; format: organism-based; conditions: in vivo, 504 h; outline: as §1
[4] = target: Epidermal growth factor receptor (Homo sapiens, UniProt P00533); assay: Inhibition of EGFR (unknown origin) by ELISA method
NCI-H1975 [5] = assay: Antitumor activity against human NCI-H1975 cells xenografted in BALB/c mouse assessed as tumor growth inhibition at 4 mg/kg po, qd for 21 days; format: functional, organism-based
Outline: (§2)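 Athymic mice received 2 × 10⁶ tumour cells subcutaneously in the right flank. At 100–300 mm³ they were randomised to control and treatment groups (n = 6); controls received vehicle alone. Tumour volume = length × width²/2 and RTV = Vt/V0.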

[6] = Toxicity in NCI-H1975 xenografted BALB/c mouse assessed as induction of mouse mortality at 4 mg/kg po, qd for 9 days; format: organism-based; conditions: in vivo
Outline: (§3)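 Athymic mice received 2 × 10⁶ NCI-H1975 cells subcutaneously in the right flank. When tumours reached 100–300 mm³, mice were randomised into control and treatment groups (n = 6 per group), and controls got vehicle alone. Health was checked daily, and body weight and tumour size were measured on set days during treatment.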

Mus musculus [7] = assay: Toxicity in NCI-H1975 xenografted BALB/c mouse assessed as induction of exfoliative skin disorder at 4 mg/kg po, qd for 21 days; format: organism-based; conditions: in vivo, 504 h; outline: as §1
Mus musculus [8] = assay: Toxicity in NCI-H1975 xenografted BALB/c mouse assessed as induction of lethargy at 4 mg/kg po, qd for 21 days; format: organism-based; conditions: in vivo, 504 h; outline: as §1
NCI-H1975 [9] = assay: Antiproliferative activity against human NCI-H1975 cells assessed as growth inhibition; format: functional
Outline: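 NCI-H1975 cells were grown in RPMI with 1 mM sodium pyruvate, 10% FBS and 1% penicillin-streptomycin, under humidified 5% CO₂ at 37 °C. Growth inhibition was read as GI₅₀.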

Mus musculus [10] = assay: Toxicity in NCI-H1975 xenografted BALB/c mouse assessed as body weight loss at 20 mg/kg po, qd for 21 days; format: organism-based; conditions: in vivo, 504 h; outline: as §1
[11] = Toxicity in NCI-H1975 xenografted BALB/c mouse assessed as induction of mouse mortality at 20 mg/kg po, qd for 7 days; format: organism-based; conditions: in vivo; outline: as §3
NCI-H1975 [12] = assay: Antitumor activity against human NCI-H1975 cells xenografted in BALB/c mouse assessed as tumor growth inhibition at 20 mg/kg po, qd for 21 days relative to control; format: functional; outline: as §2
Mus musculus [13] = assay: Toxicity in NCI-H1975 xenografted BALB/c mouse assessed as skin toxicity at 10 mg/kg po, qd for 21 days; format: organism-based; conditions: in vivo, 504 h; outline: as §1
Mus musculus [14] = assay: Toxicity in NCI-H1975 xenografted BALB/c mouse assessed as body weight change at 10 mg/kg po, qd for 21 days; format: organism-based; conditions: in vivo, 504 h; outline: as §1
NCI-H1975 [15] = assay: Antitumor activity against human NCI-H1975 cells xenografted in BALB/c mouse assessed as tumor growth inhibition at 10 mg/kg po, qd for 21 days; format: functional, organism-based; outline: as §2
Mus musculus [16] = assay: Toxicity in human HCC827 cells xenografted BALB/c mouse assessed as body weight loss at 5 mg/kg po, qd for 12 days; format: organism-based; conditions: in vivo, 288 h; outline: as §1
Mus musculus [17] = assay: Toxicity in human A431 cells xenografted BALB/c mouse assessed as body weight loss at 5 and 10 mg/kg po, qd for 18 days; format: organism-based, A-431; conditions: in vivo, 432 h; outline: as §1
[18] = Clearance in Sprague-Dawley rat at 1 mg/kg, iv incubated for 24 hrs by LC/MS/MS method; format: ADME, organism-based; conditions: in vivo
Outline: (§4)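 Male Sprague-Dawley rats (n = 3) dosed once at 1 mg/kg iv via tail vein, or once at 5 mg/kg by oral gavage, using the same formulation. Serial blood samples were taken over 24 h. Plasma levels were measured by LC/MS/MS (C18 column, 10 mM ammonium formate-0.1% formic acid water/methanol 10/90, ESI positive). Parameters were derived by noncompartmental analysis.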

Mus musculus [19] = assay: Toxicity in human A431 cells xenografted BALB/c mouse assessed as induction of exfoliative skin disorders at 5 and 10 mg/kg po, qd for 18 days; format: organism-based, A-431; conditions: in vivo, 432 h; outline: as §1
Mus musculus [20] = assay: Toxicity in NCI-H1975 xenografted BALB/c mouse assessed as body weight change at 20 mg/kg po, qd for 21 days; format: organism-based; conditions: in vivo, 504 h; outline: as §1
Mus musculus [21] = assay: Toxicity in human HCC827 cells xenografted BALB/c mouse assessed as induction of eye disease at 5 mg/kg po, qd for 12 days; format: organism-based; conditions: in vivo, 288 h; outline: as §1
[22] = Elimination half-life in Sprague-Dawley rat at 1 mg/kg, iv incubated for 24 hrs by LC/MS/MS method; format: ADME, organism-based; conditions: in vivo, read-out: beta t1/2 (converted); outline: as §4
HCC827 = assay: Antitumor activity against human HCC827 cells xenografted in BALB/c mouse assessed as tumor growth inhibition at 5 mg/kg po, qd for 12 days; format: functional, organism-based; outline: as §2
A-431 [23] = assay: Antitumor activity against human A431 cells xenografted in BALB/c mouse assessed as tumor growth inhibition at 5 mg/kg po, qd for 18 days; format: functional, organism-based; outline: as §2
[24] = AUC (0 to infinity) in Sprague-Dawley rat at 1 mg/kg, iv by LC/MS/MS method; format: ADME, organism-based; parameters: dose 1 mg/kg, time infinity, route intravenous; conditions: in vivo; outline: as §4
[25] = Mean residence time in Sprague-Dawley rat at 1 mg/kg, iv incubated for 24 hrs by LC/MS/MS method; format: ADME, organism-based; conditions: in vivo; outline: as §4
[26] = Bioavailability in Sprague-Dawley rat at 1 mg/kg, iv incubated for 24 hrs by LC/MS/MS method; format: ADME, organism-based; conditions: in vivo; outline: as §4
[27] = AUC (0 to 24 hrs) in Sprague-Dawley rat at 1 mg/kg, iv by LC/MS/MS method; format: ADME, organism-based; parameters: time < 24 hr, dose 1 mg/kg, route intravenous; conditions: in vivo; outline: as §4
[28] = Apparent volume of distribution in Sprague-Dawley rat at 1 mg/kg, iv incubated for 24 hrs by LC/MS/MS method; format: ADME, organism-based; conditions: in vivo, read-out: Vd(app); outline: as §4
Mus musculus [29] = assay: Toxicity in human A431 cells xenografted BALB/c mouse assessed as induction of eye diseases at 5 and 10 mg/kg po, qd for 18 days; format: organism-based, A-431; conditions: in vivo, 432 h; outline: as §1
Mus musculus [30] = assay: Toxicity in human HCC827 cells xenografted BALB/c mouse assessed as induction of exfoliative skin disorders at 5 mg/kg po, qd for 12 days; format: organism-based; conditions: in vivo, 288 h; outline: as §1
A-431 [31] = assay: Antitumor activity against human A431 cells xenografted in BALB/c mouse assessed as tumor growth inhibition at 10 mg/kg po, qd for 18 days; format: functional, organism-based; outline: as §2

Sequence of Epidermal growth factor receptor (P00533 whole entry): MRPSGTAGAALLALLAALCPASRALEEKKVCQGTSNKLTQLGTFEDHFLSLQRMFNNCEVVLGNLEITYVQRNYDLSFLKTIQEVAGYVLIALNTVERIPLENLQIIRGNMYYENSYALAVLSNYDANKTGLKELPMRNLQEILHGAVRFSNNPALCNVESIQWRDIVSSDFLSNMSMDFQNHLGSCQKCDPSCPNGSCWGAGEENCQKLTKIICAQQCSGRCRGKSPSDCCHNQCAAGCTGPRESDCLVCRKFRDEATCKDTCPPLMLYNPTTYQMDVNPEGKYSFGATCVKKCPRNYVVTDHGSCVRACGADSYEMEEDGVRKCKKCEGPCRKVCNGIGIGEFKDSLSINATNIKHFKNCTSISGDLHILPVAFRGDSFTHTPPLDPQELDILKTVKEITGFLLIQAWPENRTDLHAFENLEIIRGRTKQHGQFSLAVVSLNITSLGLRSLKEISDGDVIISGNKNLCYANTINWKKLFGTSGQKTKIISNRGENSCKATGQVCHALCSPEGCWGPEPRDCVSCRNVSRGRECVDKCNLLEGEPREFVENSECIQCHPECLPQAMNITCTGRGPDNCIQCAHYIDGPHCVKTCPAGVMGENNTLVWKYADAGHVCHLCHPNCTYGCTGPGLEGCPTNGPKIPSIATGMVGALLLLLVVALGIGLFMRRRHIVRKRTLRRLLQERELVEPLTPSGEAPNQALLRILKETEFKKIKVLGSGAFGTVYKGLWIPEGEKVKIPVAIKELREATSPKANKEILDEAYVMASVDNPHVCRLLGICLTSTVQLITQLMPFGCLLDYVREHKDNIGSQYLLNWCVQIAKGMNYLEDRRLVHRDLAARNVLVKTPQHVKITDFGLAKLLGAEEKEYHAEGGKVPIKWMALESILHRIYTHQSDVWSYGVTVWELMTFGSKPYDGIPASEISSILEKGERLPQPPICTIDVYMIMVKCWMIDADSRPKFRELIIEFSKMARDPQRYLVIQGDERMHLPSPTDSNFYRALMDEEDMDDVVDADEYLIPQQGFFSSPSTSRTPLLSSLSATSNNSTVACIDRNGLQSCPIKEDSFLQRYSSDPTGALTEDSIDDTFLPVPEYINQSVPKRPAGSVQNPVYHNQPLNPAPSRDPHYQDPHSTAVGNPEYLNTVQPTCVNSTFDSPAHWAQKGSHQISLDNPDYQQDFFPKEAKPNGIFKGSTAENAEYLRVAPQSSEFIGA

Compound: CCOc1cc2ncnc(Nc3ccc(F)c(Cl)c3)c2cc1NC(=O)/C=C/CNC1CC1
Activity (Mus musculus [1]): Toxic
Activity (Mus musculus [2]): Toxic
Activity (Mus musculus [3]): Toxic
IC50 [4]: 0.9 nM
TGI (NCI-H1975 [5]): Active
mortality at 216 h [6]: > 50%
Activity (Mus musculus [7]): Toxic
Activity (Mus musculus [8]): Toxic
GI50 (NCI-H1975 [9]): 11.6 nM

Compound: C#Cc1cccc(Nc2ncnc3cc(OCC)c(NC(=O)/C=C/CN(C)C4CC4)cc23)c1
Activity (Mus musculus [10]): Toxic
mortality at 168 h [11]: > 50%
IC50 [4]: 2.4 nM
TGI (NCI-H1975 [12]): Active
GI50 (NCI-H1975 [9]): 41 nM

IC50 [4]: 7.9 nM
GI50 (NCI-H1975 [9]): 18.9 nM
Compound: C#Cc1cccc(Nc2ncnc3cc(OC)c(NC(=O)/C=C/CNC4CC4)cc23)c1
Activity (Mus musculus [13]): Toxic
Activity (Mus musculus [14]): Non-toxic
TGI (NCI-H1975 [15]): Active

clearance [18]: 50 mL/min/kg
IC50 [4]: 5.6 nM
half-life [22]: 2.3 h
AUC(0-inf) [24]: 480 ng·h/mL
MRT [25]: 1.7 h
bioavailability [26]: 37.9%
AUC(0-t) at 24 h [27]: 471 ng·h/mL
Vd [28]: 2.2 L/kg
GI50 (NCI-H1975 [9]): 16.1 nM
Compound: C#Cc1cccc(Nc2ncnc3cc(O[C@H]4CCOC4)c(NC(=O)/C=C/CNC4CC4)cc23)c1
Activity (Mus musculus [16]): Non-toxic
Activity (Mus musculus [17]): Non-toxic
Activity (Mus musculus [19]): Non-toxic
Activity (Mus musculus [20]): Non-toxic
Activity (Mus musculus [21]): Non-toxic
TGI (HCC827): Active
TGI (A-431 [23]): inactive
TGI (NCI-H1975 [12]): Active
Activity (Mus musculus [29]): Non-toxic
Activity (Mus musculus [30]): Non-toxic
TGI (A-431 [31]): Active

— ChEMBL document CHEMBL3621102, “Structure-activity study of quinazoline derivatives leading to the discovery of potent EGFR-T790M inhibitors” (Eur J Med Chem, 2015)
